# Screens from PubChem BioAssay.
# A selection: hits, their analogues and other compounds. The true share with any hit is near 2.6%.
# UCH37 inh = inhibitors of human UCH37 deubiquitinase, primary screen, biochemical, Ub-AMC cleavage, fluorescence. inhibition, % (no concentration beside the values). AID 588478, 2011. purified proteasome/UCH37. actives 0.33% (n = 330,000);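 active = mean inhibition over replicate wells above about 20%, limit read from the data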;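 also: 0% = compound-free wells with enzyme and 100% = wells lacking proteasome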
#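 Reagent: Ub-AMC substrate; assay system: Proteasome-associated human UCH37 deubiquitinase; controls: no-proteasome and no-compound wells; read-out: % inhibition of Ub-AMC cleavage fluorescence; timing: 30 min preincubation with enzyme, 25 min cleavage at room temperature; signal: AMC fluorescence from Ub-AMC cleavage, excitation 355 nm, emission 460 nm; buffer or medium: Tris-HCl pH 7.4 plus ovalbumin, ATP-MgCl2, DTT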
# SENP1 inh = human SENP1 catalytic domain inhibitors, primary screen, biochemical, FRET, uHTS. recombinant SENP1 catalytic domain, CyPet-SUMO1-YPet FRET cleavage. inhibition, % at 10 µM. actives 0.21% (n = 360,000). Sentrin-specific protease 1 (Homo sapiens), Q9P0U3;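 active = inhibition at least 30% at 10 µM, raw YFP signal under a set limit, fluorescence ratio 0.5 to 1.5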;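 also: 0% = enzyme with DMSO and 100% = no enzyme wells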
#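 Test system: hSENP1 catalytic domain, recombinant; Amount: 20 pM final SENP1 enzyme; Medium: Tris pH 8 buffer plus EDTA, NaCl, BME, BSA, NP40, catalase; Schedule: 50 min enzyme reaction, room temperature, light-protected; Technique: FRET fluorescence in CFP and YFP emission channels; Controls: no-enzyme wells low, DMSO-plus-enzyme wells high control.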
# SENP7 inh = SENP7 protease inhibitors, primary screen, biochemical, luminescence, uHTS. recombinant SENP7, Z-RLRGG-aminoluciferin luminescence, 40 min. inhibition, % at 5 µM. actives 1.5% (n = 330,000). AID 434973, 2010;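 active = inhibition above about 50% at the single test dose, limit read from the data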;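 also: plate controls were DMSO with enzyme for no effect and no enzyme buffer wells for full effect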
# SENP8 block-1 = human SENP8 protease inhibitors, primary screen, biochemical, fluorescence, Nedd8 protein substrate, uHTS | recombinant SENP8 | inhibition, % at 20 µM | Sentrin-specific protease 8 (Homo sapiens), Q96LD8 | actives 0.64% (n = 360,000); in the data active = inhibition mostly above about 40%, no sharp cut-off; inactive = mostly below about 27%
# Target sequence (Q96LD8 whole entry, looked up): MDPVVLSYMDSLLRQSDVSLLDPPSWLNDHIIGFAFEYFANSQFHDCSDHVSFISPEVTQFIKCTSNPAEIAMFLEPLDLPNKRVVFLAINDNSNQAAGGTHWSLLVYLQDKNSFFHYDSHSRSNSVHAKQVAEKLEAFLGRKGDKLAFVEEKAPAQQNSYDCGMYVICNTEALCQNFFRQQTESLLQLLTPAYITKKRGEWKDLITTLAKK
# SENP6 inh = SENP6 protease inhibitors, primary screen, biochemical, luminescence, uHTS | Recombinant SENP6 catalytic domain, aminoluciferin luminescence | Sentrin-specific protease 6 (Homo sapiens), Q9GZR1 | AID 2599, 2010 | inhibition, % at 10 µM | actives 1.8% (n = 330,000);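 active = inhibition above about 50% at the single tested dose, limit read from the data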;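 also: plate controls were DMSO wells with enzyme for no effect and DMSO wells lacking enzyme for full effect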
# Target sequence (Q9GZR1 628-1112 limits assumed): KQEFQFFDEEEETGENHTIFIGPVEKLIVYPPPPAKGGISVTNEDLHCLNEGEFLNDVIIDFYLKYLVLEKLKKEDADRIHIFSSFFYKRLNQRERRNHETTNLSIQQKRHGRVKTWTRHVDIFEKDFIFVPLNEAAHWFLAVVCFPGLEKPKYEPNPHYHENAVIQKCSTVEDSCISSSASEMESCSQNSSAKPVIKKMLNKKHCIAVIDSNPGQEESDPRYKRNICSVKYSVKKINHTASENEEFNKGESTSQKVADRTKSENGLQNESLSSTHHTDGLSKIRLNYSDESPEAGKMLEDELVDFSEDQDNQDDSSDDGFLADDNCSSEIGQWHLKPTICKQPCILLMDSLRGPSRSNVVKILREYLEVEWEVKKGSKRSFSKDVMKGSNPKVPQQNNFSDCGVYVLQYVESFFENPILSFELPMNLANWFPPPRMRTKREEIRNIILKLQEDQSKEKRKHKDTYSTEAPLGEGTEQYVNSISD
# SENP8 block-2 = SENP8 protease inhibitors, primary screen, biochemical, luminescence; Sentrin-specific protease 8 (Homo sapiens), Q96LD8; inhibition, % at 10 µM; actives 1.2% (n = 330,000); purified SENP8, Z-RLRGG-aminoluciferin cleavage; in the data active = inhibition above about 50%
# UCH37 confirm = retest of human UCH37 deubiquitinase inhibitors, confirmation, biochemical, Ub-AMC cleavage rate, fluorescence; inhibition, % at 20 µM; shares compounds with UCH37 inh; actives 27% (n = 480); Proteasome-bound UCH37;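 active = average inhibition over replicates above about 50%, so the earlier screening hit is confirmed, limit read from the data; inactive = the rest, counted as false positives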;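 also: based on cleavage rate fitted by regression over a 30 min kinetic read; 0% = proteasome plus Ub-AMC and 100% = Ub-AMC without proteasome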
# * hit, by the source's call; i = inactive; / = no result shown.
SMILES,UCH37 inh,SENP1 inh,SENP7 inh,SENP8 block-1,SENP6 inh,SENP8 block-2,UCH37 confirm
C(=NNc1nc(N2CCCCC2)nc(N2CCCCC2)n1)c1c[nH]c2ccccc12,38*,/,/,/,/,/,-59
CN(Cc1ccccc1)C(=O)c1cccc(NC(=O)Cc2ccc([N+](=O)[O-])cc2)c1,41*,4,4,12,8,-1,9
CC(=O)Nc1ccc(C(C)=NNS(=O)(=O)c2ccc(C)cc2)cc1,-1,/,/,/,/,/,/
COC(=O)c1sc(NC(=O)c2ccc(C)o2)nc1C,6,1,50,-144,46,38,/
Cc1ccc(C(=O)NN=Cc2cc(Br)c(Br)o2)cn1,28*,/,/,/,/,/,13
CC(=NOC(=O)NC1CCCCC1)c1sc(-c2ccccc2)nc1C,0,/,/,/,/,/,/
O=C1Nc2c(Cl)cc(Cl)cc2C1=O,62*,-2,/,22,/,/,75*
CCOc1ccc(C(=O)O/N=C(\N)c2ccccn2)cc1OCC,0,-1,21,3,-19,-13,/
Cc1c(/C(O)=C2\C(=O)C(=O)N(CCCN(C)C)C2c2cccs2)cnn1-c1ccccc1 (stereo not drawn),35*,0,/,20,/,/,2
CC(=O)C(C(C)=O)C1(O)C(=O)c2ccccc2C1=O,70*,1,18,61*,40,-15,78*
O=C(CCS(=O)(=O)c1ccccc1)Nc1ncc([N+](=O)[O-])s1,11,-9,-3,11,0,-9,/
CCCN1CCC(=NNc2ccc(S(=O)(=O)N3CCOCC3)cc2[N+](=O)[O-])CC1,44*,5,1,29,-3,-1,0
O=C1N=C(N2CCCC2C(=O)O)S/C1=C\c1ccco1 (stereo not drawn),43*,2,-1,-8,-2,-8,13
COc1cc(C=NNC(=O)c2ccc3c(c2)OCO3)ccc1O,9,/,/,/,/,/,/
COC(=O)c1cccc(Cn2c(Cl)c(C=NNC(=O)c3ccco3)sc2=O)c1,1,/,/,/,/,/,/
O=C(NCCC1=CCCCC1)C1COc2ccccc2O1 (stereo not drawn),47*,3,11,13,-13,-10,67*
O=[N+]([O-])c1cc([N+](=O)[O-])c2oc(-c3ccccc3)c(Br)c2c1O,27*,8,/,26,/,/,71*
CN(C)Cc1c(C(=O)NN=Cc2ccc(OCc3ccc(F)cc3)cc2)nnn1-c1nonc1N,2,/,/,/,/,/,/
CCOC(=O)c1c(C)oc2c1C(=O)c1ccccc1C2=O,28*,0,10,39,49,17,29
COc1cccc(N/N=C/c2cccc(Br)c2O)c1,/,-26,-11,-26,-7,26,/
O=C(Nc1ccc(F)cc1F)c1ccc(-n2cccn2)nc1,6,2,-3,27,-42,-8,/
CCCOc1ccc(C2=CC(=O)C[C@H](c3ccc(OC)cc3)C2)cc1,36*,-1,7,20,0,-9,-2
COc1cccc(C2C(C(=O)OC(C)C)=C(C)N=c3sc(=Cc4ccc(C(=O)O)cc4)c(=O)n32)c1 (stereo not drawn),3,/,/,/,/,/,/
CC(=NNC(N)=S)c1ccccc1[N+](=O)[O-],5,/,/,/,/,/,/
Cn1cnc([N+](=O)[O-])c1S(=O)(=O)c1ccc(Cl)cc1,49*,2,/,20,/,/,13
SMILES,UCH37 inh,SENP1 inh,SENP7 inh,SENP8 block-1,SENP6 inh,SENP8 block-2,UCH37 confirm
COc1cccc(-n2c(N)c(-c3nc4ccccc4[nH]3)sc2=S)c1,5,-34,-2,-11,3,5,/
COC(=O)NN=Cc1cccnc1,1,/,/,/,/,/,/
Cc1ccc(Nc2cc(=O)oc3ccccc23)c(C)c1,-5,2,-2,8,-2,-5,/
Cc1cc(C)c(S(=O)(=O)N=C2C=C(SCC(=O)O)C(=O)c3ccccc32)cc1C,49*,/,/,/,/,/,82*
Cc1ccccc1NS(=O)(=O)c1cc(C(=O)NCCC2=CCCCC2)ccc1C,40*,-1,2,7,3,-6,41
CC1CCN(CC(=O)Nc2sc3c(c2C#N)CCC3)CC1,37*,-33,7,9,-3,-4,9
C=CCNc1nnc(-c2ccncc2)s1,-198,0,2,i,3,-6,/
COc1ccc([N+](=O)[O-])cc1NC(=O)c1ccc(CN(c2ccc(C)c(C)c2)S(C)(=O)=O)cc1,47*,0,2,11,-9,-2,-2
Nc1c2c(=O)[nH]c(O)cc2nn1-c1ccccc1,31*,-5,/,-111,/,/,23
C[C@H](NC(=O)c1nc[nH]c1C(=O)N[C@@H](C)C(=O)OC(C)(C)C)C(=O)OCc1ccccc1,35*,-1,-3,11,-6,-1,-30
O=c1cnnc(NN=CC2CC=CCC2)[nH]1 (stereo not drawn),1,/,/,/,/,/,/
COc1cc(OC)c2c(c1)C(=O)c1cc(OC)cc(OC)c1C2=O,43*,11,3,57*,-14,1,31
c1ccc(C[C@H]2CNCCN2CCCCC2CCCCC2)cc1,36*,-1,-2,15,-7,-12,4
CCCCOC(=O)c1ccc(NC(=O)Nc2ccc(OC)c(OC)c2)cc1,38*,2,-5,24,-15,2,-16
CC(=NNS(=O)(=O)c1ccc(C)c([N+](=O)[O-])c1)c1ccc2c(c1)OCO2,4,/,/,/,/,/,/
CN(Cc1ccc([N+](=O)[O-])cc1)c1ccccc1,1,0,/,18,/,/,/
O=C(O)c1cc(NN=Cc2ccc(OCc3ccccc3)cc2)ccc1Cl,2,/,/,/,/,/,/
O=C1NNC(c2ccccc2)=N/C1=C\c1ccccc1Cl,34*,2,/,117*,/,/,74*
O=C(O)c1ccc(NN=C/C=C/c2ccc([N+](=O)[O-])o2)cc1,30*,/,/,/,/,/,37
C/C(C=Nn1cnnc1)=C\c1ccccc1,1,/,/,/,/,/,/
CCOC(=O)/C(=C\C=C1/Sc2cc(OCC)c(OCC)cc2N1CC)C(C)=O,29*,-28,/,24,/,/,18
COc1cc(C(=O)Nc2scc(-c3ccc(C)cc3)c2C(=O)O)cc(OC)c1OC,0,0,-9,-147,-9,0,/
FC(F)c1nc2ccccc2[nH]1,1,3,0,9,11,1,/
CCOC(=O)C(=NNc1ccccc1)c1csc(Nc2ccc(C)cc2)n1,8,/,/,/,/,/,/
